Source: PubChem (several laboratories)
PKA-R2B act: PKA-R2B complex activation | PKA-R2B holoenzyme dissociation, Cy5-IP20 fluorescence polarization; R2B truncated from residue 108, S112A mutant; 0% DMSO only, 100% 113 µM cGMP | AID 504700 | activation, % at 11.4 µM | 0.079% of 340,000 active;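 active means activation above a cutoff set at the mean over all compounds plus 3 SD, cut at about 18% in these data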;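 further: higher means more holoenzyme dissociation and a rise in polarization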
CRFR2-BP antag: blocks CRF-induced signaling of the CRF-BP/CRF-R2 complex; HEK293 CRF-R2/CRF-BP, CRF-induced calcium fluorescence; inhibition, % at 11.8 µM; 0.59% of 350,000 active; AID 588475;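 active means inhibition of the ligand-induced calcium signal above about 50% at the single tested concentration, limit read from the data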
SIRT5 block: inhibitors of human sirtuin-5 desuccinylase; Q9NXA8; Purified SirT5, succinyl-peptide AMC, trypsin-coupled fluorescence; inhibition, % at 15 µM; 1.1% of 330,000 active; in the data active means inhibition above about 15%
Target sequence (Q9NXA8 whole entry, looked up): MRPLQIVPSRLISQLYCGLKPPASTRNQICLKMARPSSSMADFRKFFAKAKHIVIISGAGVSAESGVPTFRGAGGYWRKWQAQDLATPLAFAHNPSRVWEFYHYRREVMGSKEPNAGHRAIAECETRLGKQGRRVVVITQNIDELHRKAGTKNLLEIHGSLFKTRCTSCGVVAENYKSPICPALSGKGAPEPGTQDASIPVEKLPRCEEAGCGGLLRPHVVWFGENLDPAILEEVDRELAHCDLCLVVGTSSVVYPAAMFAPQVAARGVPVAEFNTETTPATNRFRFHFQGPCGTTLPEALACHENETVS
S100A4 MyoIIA: inhibitors of human S100A4 binding to myosin IIA peptide; P26447; S100A4/TAMRA-MyoIIA peptide fluorescence polarization; inhibition, % at 10.7 µM; 0.14% of 360,000 active; AID 652163;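 active means mean inhibition of at least 70% across replicates, with every replicate also reaching that level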
Target sequence (P26447 whole entry, looked up): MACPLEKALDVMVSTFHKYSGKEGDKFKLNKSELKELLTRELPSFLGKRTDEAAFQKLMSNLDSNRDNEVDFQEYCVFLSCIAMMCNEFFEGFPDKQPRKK
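Test system – S100A4 monomer (human) · Compound – single-point compound testing · Schedule – 5 min incubation before reading · Probe or stimulus – TAMRA-labelled myosin IIA heavy-chain peptide probe, 5 nM · Benchmarks – neutral control DMSO, positive control TFP · Medium – Calcium-containing HEPES buffer, pH 7.2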
PKA-R1A act: PKA-R1A complex activation. P00514+P68181. PKA-R1A dissociation, Cy5-IP20 fluorescence polarization; scaled: DMSO 0%, 113 µM cGMP 100%. activation, % at 11.4 µM. 0.083% of 340,000 active. AID 504707;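 active means percent activation above the mean of all tested compounds plus 3 SD, cut at about 19% in these data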;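 further: higher means more PKAc released from R1A so a rise in polarization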
Starred values were filed as active, the others as inactive; / = no result shown. This is a sample that favours compounds with a hit; in the whole collection about 1.5% have one here.

SMILES | PKA-R2B act | CRFR2-BP antag | SIRT5 block | S100A4 MyoIIA | PKA-R1A act
COc1ccc(N(CC(=O)NCCSc2ccccn2)S(=O)(=O)c2ccccc2)cc1Cl | 3 | -25 | 0 | -19 | 4
C[C@H](NC(=O)C[C@H]1C[C@@H]2c3cc(NS(C)(=O)=O)ccc3O[C@@H]2[C@@H](CO)O1)c1ccccc1 | / | / | -1 | -12 | /
N#C[C@H]1[C@H](c2ccc(C3=CCCC3)cc2)[C@H](CO)N1C(=O)NC1CCCC1 | / | / | 5 | -8 | /
O=C(C[C@H]1CC[C@@H](NC(=O)Nc2cc(F)ccc2F)[C@@H](CO)O1)Nc1ccc(-c2ccccc2)cc1 | / | / | 1 | 5 | /
COc1ccccc1-c1ccc2n(c1=O)C[C@@H]1[C@@H](CO)[C@H](C(=O)N3CCCCC3)[C@H]2N1CC1CC1 | / | / | 20* | -18 | /
CC1Cc2ccccc2N1CC(=O)Nc1ccc(Cl)c(S(=O)(=O)N(C)C)c1 (stereo not drawn) | 6 | 4 | 16* | 4 | 6
COc1ccc2c3c([nH]c2c1)[C@H](CO)N(C(=O)c1ccc(F)cc1)CC31CCN(S(=O)(=O)c2cccs2)CC1 | / | / | 0 | 39 | /
COc1cc(/C=C(/C#N)c2nc3ccccc3[nH]2)ccc1OCc1ccc(C(=O)O)o1 | 1 | 8 | 18* | -8 | 2
O=C(c1cccc(F)c1)N1C[C@H]2[C@@H](c3ccccc31)[C@H](CO)N2C(=O)C1CCOCC1 | / | / | 1 | -3 | /
COc1ccc(S(=O)(=O)Nc2ccc3c(c2)C(=O)N([C@@H](C)CO)C[C@H](C)[C@@H](CN(C)C(=O)Nc2ccc(F)cc2)OCCCC[C@H](C)O3)cc1 | / | / | 16* | -7 | /
CCS(=O)(=O)N[C@@H]1C=C[C@H](CC(=O)NC2Cc3ccccc3C2)O[C@H]1CO | / | / | 0 | 17 | /
CCOC(=O)C(Cc1ccccc1)NC(=O)CCc1nnc2ccc(N3CCCCC3)nn12 (stereo not drawn) | -2 | 0 | 1 | 17 | -5
C[C@H]1CN([C@@H](C)CO)S(=O)(=O)c2ccc(C#CC3CC3)cc2O[C@@H]1CN(C)C(=O)Cc1ccncc1 | / | / | 18* | -20 | /
CCCNC(=O)[C@H]1[C@H](CO)[C@H]2Cn3c(ccc(-c4ccccc4F)c3=O)[C@H]2N1CC1CC1 | / | / | 1 | 24 | /
COc1ccc(CN2C[C@H](C)[C@@H](OC)CN(C)C(=O)c3ccc(NC(=O)c4nc5ccccc5s4)cc3OC[C@H]2C)cc1 | / | / | 6 | 13 | /
COc1ccc(CN2CCCCC2C)cc1C (stereo not drawn) | 1 | 60* | / | / | -8
CCOc1cc(/C=C2\CCCc3c2nc2ccccc2c3C(=O)O)ccc1OC | 9 | -182 | -5 | 80* | 0
O=C(C[C@H]1CC[C@@H]2[C@H](COC[C@@H](O)CN2C(=O)Cc2ccccc2)O1)NC1CCCC1 | / | / | 0 | 90* | /
CCOC(=O)C(Cc1ccccc1)NC(=O)CCc1nnc2ccc(N3CCCC3)nn12 (stereo not drawn) | 1 | 58* | 0 | 2 | -5
O=[N+]([O-])c1c(Nc2ccc(O)cc2)cc(Cl)c2nonc12 | -14 | 67* | 17* | 10 | -16
COc1ccc(S(=O)(=O)Nc2ccc3c(c2)C(=O)N([C@H](C)CO)C[C@@H](C)[C@@H](CN(C)Cc2ccc(Cl)c(Cl)c2)O3)cc1 | / | / | 19* | -6 | /
O=C(NCc1ccc2c(c1)OCO2)C(=O)NCC1OCCN1S(=O)(=O)c1ccc(Cl)cc1 (stereo not drawn) | 0 | 7 | 22* | -17 | -5
CN1c2ccc(C3=CCCCC3)cc2[C@H]2[C@H](CCN2C(=O)C2CC2)[C@@H]1CO | / | / | 20* | 14 | /
C[C@@H]1CN([C@H](C)CO)C(=O)c2cc(C#Cc3ccncc3)cnc2O[C@H]1CN(C)CC1CCOCC1 | / | / | 1 | 6 | /
C[C@@H]1CN([C@@H](C)CO)C(=O)c2cccc(NC(=O)C3CCOCC3)c2O[C@H]1CN(C)Cc1ccc(C(=O)Nc2ccccc2N)cc1 | / | / | 0 | -7 | /
SMILES | PKA-R2B act | CRFR2-BP antag | SIRT5 block | S100A4 MyoIIA | PKA-R1A act
Cc1ccc(S(=O)(=O)N(C)C[C@@H]2OCCCC[C@@H](C)Oc3ccc(NS(=O)(=O)c4ccc(F)cc4)cc3C(=O)N([C@@H](C)CO)C[C@@H]2C)cc1 | / | / | 29* | 4 | /
Cc1ccc(S(=O)(=O)N(C)C[C@@H]2OCCCC[C@H](C)Oc3ccc(NC(=O)Cc4ccccc4)cc3C(=O)N([C@H](C)CO)C[C@@H]2C)cc1 | / | / | 3 | -2 | /
N#Cc1c(-c2ccccc2)nc(SCC(=O)NC2CCCCC2)[nH]c1=O | -5 | 2 | 0 | -5 | -7
CCC(=O)N1[C@H](C#N)[C@H](c2ccccc2-c2cccc(C)c2)[C@H]1CO | / | / | 2 | 1 | /
O=C(Nc1ccccc1C(=O)N1CCOCC1)c1ccco1 | -17 | 35 | / | / | -3
COC(=O)c1ccc2nc(-c3ccc(OC)c(OC)c3)c(Cc3ccccc3OC)n2c1 | / | / | -3 | -13 | /
COCC#Cc1ccc([C@@H]2[C@@H](CO)N3CCCCN(S(=O)(=O)c4ccc(OC)cc4)C[C@H]23)cc1 | / | / | -20 | 10 | /
C[C@H](CO)N1C[C@H](C)[C@@H](CN(C)C(=O)NC2CCCCC2)OCCCC[C@H](C)Oc2ccc(NC(=O)C3CCCCC3)cc2C1=O | / | / | 16* | 8 | /
N#C[C@H]1[C@@H](c2ccccc2-c2ccccc2)[C@H](CO)N1C(=O)NC1CCCCC1 | / | / | 8 | -6 | /
C[C@H](CO)N1C[C@H](C)[C@H](CN(C)C(=O)c2ccncc2)OCc2ccccc2-c2ccccc2C1=O | / | / | 1 | -7 | /
COc1ccc(NC(=O)Nc2cccc3c2O[C@H](CN(C)Cc2ccc4c(c2)OCO4)[C@@H](C)CN([C@@H](C)CO)C3=O)cc1 | / | / | 7 | 118* | /
O=C(CCC(=O)OCc1ccc(Br)cc1)Nc1ccccc1 | 1 | 6 | 35* | -5 | -3
C[C@H]1CN([C@@H](C)CO)C(=O)c2c(c3ccccc3n2C)-c2ccccc2CO[C@@H]1CN(C)Cc1cccc(F)c1 | / | / | 18* | -4 | /
O=C(c1ccco1)N1CCN(c2ncnc3c2nnn3Cc2ccccc2Cl)CC1 | -8 | 15 | -2 | 1 | -8
CCOC(=O)Cn1cc(C#N)c2cccc(CC)c21 | -2 | 21 | 24* | 9 | -6
COc1ccc(CN(C)C[C@H]2Oc3ccc(NC(=O)CCCCCC(=O)Nc4ccccc4N)cc3CC(=O)N([C@H](C)CO)C[C@H]2C)cc1 | / | / | / | 19 | /
COc1ccc(S(=O)(=O)N(C)C[C@H]2Oc3cc(C#CC4CC4)ccc3S(=O)(=O)N([C@@H](C)CO)C[C@H]2C)cc1 | / | / | 22* | -3 | /
CN(C)C(=O)c1cccc(-c2ccc([C@@H]3[C@@H](CO)N4C(=O)CN(C(=O)C5CCCC5)C[C@@H]34)cc2)c1 | / | / | -1 | -7 | /
CCN(CC)C(=O)[C@H]1C[C@H](CC(=O)NC(C)(C)C)C(=O)N2CCc3c([nH]c4cc(-c5ccco5)ccc34)[C@]12C | -8 | 4 | 2 | -3 | -11
O=C(CCN1C(=O)/C(=C\c2ccco2)SC1=S)Nc1ccc(C(=O)O)c(O)c1 | -1 | 0 | 57* | -32 | -9
C[C@H](CO)N1C[C@H](C)[C@@H](CN(C)C(=O)Cc2ccccn2)Oc2ncc(-c3ccccc3)cc2C1=O | / | / | -7 | -11 | /
